# Results reported in ChEMBL document CHEMBL1127545, “Synthesis, oral bioavailability determination, and in vitro evaluation of prodrugs of the antiviral agent 9-[2-(phosphonomethoxy)ethyl]adenine (PMEA)” (J Med Chem, 1994).
# How the values were obtained:
# [1] = Bioavailability in rat of PMEA prodrug; assay type: ADME, organism-based; conditions: in vivo
# Outline: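 Male rats fasted 12-18 h, three per route. Reference: parent phosphonate iv bolus 30 mg/kg in normal saline via tail vein. Oral: parent at 30 mg/kg in 5% DMSO/water by gastric intubation; prodrugs as 5% DMSO/water solutions at 24-43 mg/kg PMEA equivalents. Urine collected 0-24 and 24-48 h in metabolism cages. PMEA measured by reversed-phase HPLC with fluorometric detection. Bioavailability = dose-normalized 0-48 h urinary PMEA, oral vs iv.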
# Vero = test: Concentration that reduced plaque formation by 50% was measured in HSV-2 infected vero cells in vitro; assay type: functional, cell-based; conditions: Chlorocebus sabaeus
# Outline: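 Plaque reduction assay against HSV-2 strain G in infected Vero cells. IC50 taken as the concentration giving 50% reduction in plaque formation.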
# [2] = Oral bioavailability of compound in rat; assay type: ADME, organism-based; conditions: in vivo, read-out: Bioavailabiility
# Outline: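 Fasted (12-18 h) male rats, three per route. Prodrugs were given by gastric intubation in 5% DMSO/water at 24-43 mg/kg PMEA equivalents. The reference was PMEA 30 mg/kg as an iv tail-vein bolus in saline. Urine was collected 0-24 and 24-48 h in metabolism cages and PMEA quantified by reversed-phase HPLC with fluorometric detection. Bioavailability is dose-normalized 0-48 h urinary PMEA, oral versus iv.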
# [3] = Oral bioavailability of compound in monkey; assay type: ADME, organism-based; conditions: simiiformes, in vivo, read-out: Bioavailabiility
SMILES,F [1] [%],other results
Nc1ncnc2c1ncn2CCOCP(=O)(O)Oc1ccccc1,14,IC50 (Vero): 95 µM
CCOP(=O)(COCCn1cnc2c(N)ncnc21)OCOC(=O)C(C)(C)C (stereo not given),34.9,
CCCCCCCCOP(=O)(O)COCCn1cnc2c(N)ncnc21,0.8,
Nc1ncnc2c1ncn2CCOCP(=O)(Oc1ccccc1)Oc1ccccc1,11.1,IC50 (Vero): 77 µM
Nc1ncnc2c1ncn2CCOCP(=O)(O)O [ADEFOVIR],7.8,bioavailability [2]: 11%; bioavailability [3]: < 1%; IC50 (Vero): 119 µM
Nc1ncnc2c1ncn2CCOCP1(=O)OCCCO1,0.7,
COP(=O)(COCCn1cnc2c(N)ncnc21)OC,0,
Nc1ncnc2c1ncn2CCOCP(=O)(OCc1ccc([N+](=O)[O-])cc1)OCc1ccc([N+](=O)[O-])cc1,1.7,
CC(=O)OCC(=O)COC(C)=O,5.8,
CC(C)C(=O)OCOP(=O)(COCCn1cnc2c(N)ncnc21)OCOC(=O)C(C)C,,IC50 (Vero): < 0.2 µM
CCN(CC)C(=O)COP(=O)(O)COCCn1cnc2c(N)ncnc21,3.5,
CCN(CC)P(=O)(COCCn1cnc2c(N)ncnc21)N(CC)CC,7.2,
CC1(C)CNP(=O)(COCCn2cnc3c(N)ncnc32)NC1,5.8,
CC1(C)COP(=O)(COCCn2cnc3c(N)ncnc32)OC1,0,
CCC(=O)OCOP(=O)(COCCn1cnc2c(N)ncnc21)OCOC(=O)CC,,IC50 (Vero): 0.4 µM
CCN(CC)C(=O)COP(=O)(COCCn1cnc2c(N)ncnc21)OCOC(=O)C(C)(C)C (stereo not given),2.2,
Nc1ncnc2c1ncn2CCOCP(=O)(O)OCc1ccc([N+](=O)[O-])cc1,1.9,

# Continued, in another order:
F [1] [%],SMILES,other results
10.6,CC(C)(CN)CNP(=O)(O)COCCn1cnc2c(N)ncnc21,
44.4,CC(C)OP(=O)(COCCn1cnc2c(N)ncnc21)OC(C)C,
1.4,COP(=O)(O)COCCn1cnc2c(N)ncnc21,
6.5,CC(C)(C)C(=O)OCOP(=O)(O)COCCn1cnc2c(N)ncnc21,IC50 (Vero): 22 µM
42,CCOP(=O)(COCCn1cnc2c(N)ncnc21)OCC,IC50 (Vero): > 300 µM
0,CC(C)COP(=O)(COCCn1cnc2c(N)ncnc21)OCC(C)C,
2.5,Nc1ncnc2c1ncn2CCOCP(=O)(O)OCC(Cl)(Cl)Cl,
17.3,CC(C)(C)C(=O)OCOP(=O)(COCCn1cnc2c(N)ncnc21)OCOC(=O)C(C)(C)C [ADEFOVIR DIPIVOXIL],IC50 (Vero): 0.6 µM
0.5,CC(C)CCOP(=O)(COCCn1cnc2c(N)ncnc21)OCCC(C)C,
5,CC(C)OP(=O)(O)COCCn1cnc2c(N)ncnc21,
3.5,Nc1ncnc2c1ncn2CCOCP(=O)(O)OCC(F)(F)CO,
0,CCOP(=O)(O)COCCn1cnc2c(N)ncnc21,IC50 (Vero): > 300 µM
10.6,Nc1ncnc2c1ncn2CCOCP(=O)(OCC(Cl)(Cl)Cl)OCC(Cl)(Cl)Cl,
0,CC(C)(CO)COP(=O)(O)COCCn1cnc2c(N)ncnc21,
